Assay results from ChEMBL document CHEMBL1146369, “Novel and versatile methodology for synthesis of cyclic imides and evaluation of their cytotoxic, DNA binding, apoptotic inducing activities and molecular modeling study” (Eur J Med Chem, 2007).

Legend:
Vero = experiment: Cytotoxicity against Vero cells; assay type: cell-based; details: Chlorocebus sabaeus
In short: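 Confluent Vero monolayers in 96-well trays, DMEM with 10% calf serum, exposed in triplicate to 1–500 µM for 48 h at 37 °C. Cells then fixed with 3.7% formaldehyde, rinsed and examined visually. IC50 taken as the concentration causing about 50% loss of monolayer.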

[1] = Partition coefficient, log P of the compound; assay type: physicochemical; details: octanol/water
Neutrophil [2] = experiment: Apoptotic activity in human blood neutrophils after 48 hrs; assay type: functional; set-up: concentration or dose not given beside the values
In short: (§1)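 Neutrophils (>98% pure) isolated from peripheral blood of healthy donors by dextran sedimentation and discontinuous plasma Percoll gradients. Cultured at 37 °C, 5% CO2 in RPMI 1640 with 10% autologous platelet-rich-plasma-derived serum. Compound given at 50 µM in DMSO; controls were untreated cells and 0.01% DMSO. Apoptosis scored by May-Grunwald Giemsa morphology, 500 cells/slide, at 0–72 h. Mean ± SD, n = 3-5.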

Neutrophil [3] = experiment: Apoptotic activity in human blood neutrophils after 72 hrs; assay type: functional; set-up: concentration or dose not given beside the values; in short: as §1
Neutrophil [4] = experiment: Apoptotic activity in human blood neutrophils after 24 hrs; assay type: functional; set-up: concentration or dose not given beside the values; in short: as §1
[5] = Binding affinity to DNA by methyl green/DNA displacement assay; details: Homo sapiens

For C[C@@H](c1ccccc1)N1C(=O)c2cccnc2C1=O, the IC50 (Vero) was 92 µM.

In the case of CCN1C(=O)[C@@H]2C3C=CC(CC3)[C@@H]2C1=O, the IC50 (Vero) is reported as over 100 µM and the logP [1] is reported as 0.8.

Work on O=C1c2nccnc2C(=O)N1C12CC3CC(CC(C3)C1)C2 yielded an IC50 (Vero) of 18 µM, an Activity (Neutrophil [2]) of 45.1% and a logP [1] of 1.8. The Activity (Neutrophil [3]) was 54.05% and the Activity (Neutrophil [4]) was 30.01%.

Molecule O=C1[C@@H]2C3C=CC(CC3)[C@@H]2C(=O)N1c1ccc(C(F)(F)F)cc1 has an IC50 (Vero) of 75 µM.

Cc1cccc(C)c1N1C(=O)[C@@H]2C3C=CC(CC3)[C@@H]2C1=O showed an IC50 (Vero) of 13 µM, an Activity (Neutrophil [2]) of 53.2% and a logP [1] of 3.1. For the same molecule, the Activity (Neutrophil [3]) was 67.98%, the Activity (Neutrophil [4]) was 38.4% and the C50 [5] was 53 µg/mL.

Molecule CC(C)(C)N1C(=O)[C@@H]2C3C=CC(CC3)[C@@H]2C1=O has an IC50 (Vero) of 27 µM, an Activity (Neutrophil [2]) of 29.76% and a logP [1] of 1.3. For the same molecule, the Activity (Neutrophil [3]) was 35.64% and the Activity (Neutrophil [4]) was 12.82%.

C[C@H](c1ccccc1)N1C(=O)c2cccnc2C1=O gave an IC50 (Vero) of 81 µM.

Work on O=C1c2cccnc2C(=O)N1Cc1ccc(Cl)cc1 yielded an IC50 (Vero) of 95 µM.

Molecule O=C1c2ccccc2C(=O)N1CCc1ccccc1 has an IC50 (Vero) of 100 µM.

For Cc1cccc(C)c1N1C(=O)c2cccnc2C1=O, the IC50 (Vero) was 20 µM, the Activity (Neutrophil [2]) was 35% and the logP [1] was 3.2. The Activity (Neutrophil [3]) was 44.16%, the Activity (Neutrophil [4]) was 22.21% and the C50 [5] was 64 µg/mL.

Molecule O=C1c2nccnc2C(=O)N1c1ccccc1 has an IC50 (Vero) of 71 µM.

In the case of CCN1C(=O)c2cccnc2C1=O, the IC50 (Vero) is reported as over 100 µM.

C[C@@H](c1ccccc1)N1C(=O)c2nccnc2C1=O showed an IC50 (Vero) of 85 µM.

Work on O=C1c2cccnc2C(=O)N1Cc1ccccc1 yielded an IC50 (Vero) of over 100 µM.

In the case of COc1ccc(CN2C(=O)c3nccnc3C2=O)cc1OC, the IC50 (Vero) is reported as over 100 µM.

For O=C1c2nccnc2C(=O)N1Cc1ccc(Cl)cc1, the IC50 (Vero) was 88 µM.

For CC(C)c1cccc(C(C)C)c1N1C(=O)c2cccnc2C1=O, the IC50 (Vero) was 21 µM, the Activity (Neutrophil [2]) was 32.77% and the logP [1] was 4.6. For the same molecule, the Activity (Neutrophil [3]) was 41.62% and the Activity (Neutrophil [4]) was 19.1%.

Work on CC(C)c1cccc(C(C)C)c1N1C(=O)c2nccnc2C1=O yielded an IC50 (Vero) of 20 µM, an Activity (Neutrophil [2]) of 38.1% and a logP [1] of 4.2. For the same molecule, the Activity (Neutrophil [3]) was 46.11% and the Activity (Neutrophil [4]) was 24.07%.

With O=C1c2cccnc2C(=O)N1c1ccc(C(F)(F)F)cc1 the IC50 (Vero) was 87 µM.

In the case of C[C@H](c1ccccc1)N1C(=O)[C@@H]2C3C=CC(CC3)[C@@H]2C1=O, the IC50 (Vero) is reported as 43 µM.

In the case of CC(C)(C)N1C(=O)c2cccnc2C1=O, the IC50 (Vero) is reported as 33 µM, the Activity (Neutrophil [2]) is reported as 25.07% and the logP [1] is reported as 1.4. For the same molecule, the Activity (Neutrophil [3]) was 30.23% and the Activity (Neutrophil [4]) was 11%.

Molecule O=C1c2ccccc2C(=O)N1c1ccccc1 [N-PHENYL-PHTHALIMIDE] has an IC50 (Vero) of 82 µM.

In the case of O=C1c2nccnc2C(=O)N1CCc1ccccc1, the IC50 (Vero) is reported as over 100 µM.

In the case of O=C1c2nccnc2C(=O)N1Cc1ccccc1, the IC50 (Vero) is reported as over 100 µM.

With CCCCCc1ccc(N2C(=O)c3nccnc3C2=O)cc1 the IC50 (Vero) was 16 µM, the Activity (Neutrophil [2]) was 49.2% and the logP [1] was 3.8. The Activity (Neutrophil [3]) was 60%, the Activity (Neutrophil [4]) was 31.1% and the C50 [5] was 42 µg/mL.

With O=c1c(O)c(-c2ccc(O)c(O)c2)oc2cc(O)cc(O)c12 [QUERCETIN] the Activity (Neutrophil [2]) was 49.9%, the Activity (Neutrophil [3]) was 71.3% and the Activity (Neutrophil [4]) was 39.9%.

In the case of O=C1c2cccnc2C(=O)N1C12CC3CC(CC(C3)C1)C2, the IC50 (Vero) is reported as 18 µM, the Activity (Neutrophil [2]) is reported as 46% and the logP [1] is reported as 2.3. For the same molecule, the Activity (Neutrophil [3]) was 56.1% and the Activity (Neutrophil [4]) was 31.1%.

For O=C1[C@@H]2C3C=CC(CC3)[C@@H]2C(=O)N1CCc1ccccc1, the IC50 (Vero) was 87 µM and the logP [1] was 2.5.

In the case of O=C1[C@@H]2C3C=CC(CC3)[C@@H]2C(=O)N1c1ccccc1, the IC50 (Vero) is reported as 67 µM.

Molecule O=C1c2cccnc2C(=O)N1CCc1ccccc1 has an IC50 (Vero) of over 100 µM.

CC(C)c1cccc(C(C)C)c1N1C(=O)[C@@H]2C3C=CC(CC3)[C@@H]2C1=O gave an IC50 (Vero) of 16 µM, an Activity (Neutrophil [2]) of 49.11% and a logP [1] of 4.6. The Activity (Neutrophil [3]) was 59.2% and the Activity (Neutrophil [4]) was 32.4%.

For O=C1c2cccnc2C(=O)N1c1ccc(Cl)cc1, the IC50 (Vero) was 92 µM.

COc1ccc(CN2C(=O)c3nccnc3C2=O)cc1 gave an IC50 (Vero) of over 100 µM.

For COc1ccc(CN2C(=O)[C@@H]3C4C=CC(CC4)[C@@H]3C2=O)cc1, the IC50 (Vero) was 67 µM.

In the case of C[C@@H](c1ccccc1)N1C(=O)[C@@H]2C3C=CC(CC3)[C@@H]2C1=O, the IC50 (Vero) is reported as 49 µM.

O=C1[C@@H]2C3C=CC(CC3)[C@@H]2C(=O)N1Cc1ccccc1 gave an IC50 (Vero) of 74 µM and a logP [1] of 2.3.

In the case of CCCCCc1ccc(N2C(=O)c3cccnc3C2=O)cc1, the IC50 (Vero) is reported as 18 µM, the Activity (Neutrophil [2]) is reported as 47.05% and the logP [1] is reported as 4.3. It also gave an Activity (Neutrophil [3]) of 57.87%, an Activity (Neutrophil [4]) of 32.11% and a C50 [5] of 49 µg/mL.

In the case of COc1ccc(CN2C(=O)c3cccnc3C2=O)cc1OC, the IC50 (Vero) is reported as over 100 µM.

Work on O=C1[C@@H]2C3C=CC(CC3)[C@@H]2C(=O)N1c1ccc(Cl)cc1 yielded an IC50 (Vero) of 77 µM.

Molecule O=C1[C@@H]2C3C=CC(CC3)[C@@H]2C(=O)N1C12CC3CC(CC(C3)C1)C2 has an IC50 (Vero) of 14 µM, an Activity (Neutrophil [2]) of 53.2% and a logP [1] of 2.2. It also gave an Activity (Neutrophil [3]) of 68.11%, an Activity (Neutrophil [4]) of 35.5% and a C50 [5] of 69 µg/mL.

Molecule O=C1[C@@H]2C3C=CC(CC3)[C@@H]2C(=O)N1Cc1ccc(Cl)cc1 has an IC50 (Vero) of 51 µM.

With O=c1[nH]cc(F)c(=O)[nH]1 [FLUOROURACIL] the IC50 (Vero) was 0.2 µM.

Molecule CCN1C(=O)c2nccnc2C1=O has an IC50 (Vero) of over 100 µM.

O=C1c2ccccc2C(=O)N1C12CC3CC(CC(C3)C1)C2 showed an IC50 (Vero) of 20 µM, an Activity (Neutrophil [2]) of 34.66% and a logP [1] of 2.7. For the same molecule, the Activity (Neutrophil [3]) was 42.01% and the Activity (Neutrophil [4]) was 21.11%.

Molecule CC(C)(C)N1C(=O)c2nccnc2C1=O has an IC50 (Vero) of 32 µM, an Activity (Neutrophil [2]) of 27.6% and a logP [1] of 0.9. The Activity (Neutrophil [3]) was 33.91% and the Activity (Neutrophil [4]) was 12%.

CC(C)c1cccc(C(C)C)c1N1C(=O)c2ccccc2C1=O showed an IC50 (Vero) of 23 µM, an Activity (Neutrophil [2]) of 30.2% and a logP [1] of 5.1. For the same molecule, the Activity (Neutrophil [3]) was 39.1% and the Activity (Neutrophil [4]) was 15.56%.

O=C1c2nccnc2C(=O)N1c1ccc(Cl)cc1 gave an IC50 (Vero) of 86 µM.

With COc1ccc(CN2C(=O)[C@@H]3C4C=CC(CC4)[C@@H]3C2=O)cc1OC the IC50 (Vero) was 63 µM.

Work on C[C@H](c1ccccc1)N1C(=O)c2nccnc2C1=O yielded an IC50 (Vero) of 79 µM.

With O=C1c2ccccc2C(=O)N1Cc1ccccc1 the IC50 (Vero) was 100 µM.

CCCCCc1ccc(N2C(=O)[C@@H]3C4C=CC(CC4)[C@@H]3C2=O)cc1 gave an IC50 (Vero) of 10 µM, an Activity (Neutrophil [2]) of 58.06% and a logP [1] of 4.2. It also gave an Activity (Neutrophil [3]) of 70.01%, an Activity (Neutrophil [4]) of 39.11% and a C50 [5] of 31 µg/mL.

Molecule O=C1c2nccnc2C(=O)N1c1ccc(C(F)(F)F)cc1 has an IC50 (Vero) of 80 µM.

With C[C@@H](c1ccccc1)N1C(=O)c2ccccc2C1=O the IC50 (Vero) was over 100 µM.

In the case of COc1ccc(CN2C(=O)c3cccnc3C2=O)cc1, the IC50 (Vero) is reported as over 100 µM.

Work on O=C1c2cccnc2C(=O)N1c1ccccc1 yielded an IC50 (Vero) of 72 µM.

Work on Cc1cccc(C)c1N1C(=O)c2nccnc2C1=O yielded an IC50 (Vero) of 18 µM, an Activity (Neutrophil [2]) of 42.03% and a logP [1] of 2.7. The Activity (Neutrophil [3]) was 50.1%, the Activity (Neutrophil [4]) was 28% and the C50 [5] was 59 µg/mL.
